Assay results as given in article PMC7919060 (ACS chemical neuroscience, 2020).
Where a name gives a salt, the structure may show the parent alone. Read-outs that look alike come from different tables or passages of the source.

Key:
[1] = Stability to human liver microsomes; assay type: in vitro ADME; details: pH 7.4
Procedure, shortened: (§1)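 Test compound at 1 μM with 0.5 mg/mL liver microsomes (CD-1 mouse or human), 1.7 mM β-NADPH, 0.1 M phosphate pH 7.4, 3.3 mM MgCl₂, 37 °C, final DMSO <0.1%. Aliquots at 0–60 min (seven points) were quenched in cold acetonitrile with internal standard. Parent remaining was measured by LC-MS/MS. Half-life was taken from ln(remaining) versus time.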

brain GlcCer and GlcSph = assay type: in vivo, D409V/D409V mice of C57BL/6 background; details: CBE mice
Procedure, shortened: (§2)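 Gba D409V/D409V mice (C57BL/6 background) received CBE 25 mg/kg IP daily for 14 days from postpartum day 15. Test compound (10 mg/kg qd IP, citrate-saline) or buffer alone was coadministered; 8–11 mixed-gender mice per group. Sacrifice was 2 h after final dose. Brain GlcCer and GlcSph were separated from galactosyl analogues and quantified by LC-MS/MS. Values were normalised to tissue weight (pmol/mg) relative to vehicle controls; Student's t test.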

MDR1-MDCK cell monolayer = assay: Permeability and efflux in MDR1-MDCK cell monolayer; assay type: in vitro ADME
brain GlcCer [2] = details: normal mice, 60 mg/kg; cited from earlier work
[3] = Mouse pharmacokinetics, single IP dose 10 mg/kg; assay type: in vivo, CD-1 mice
brain GlcCer [4] = assay: In vivo reduction of brain glucosylceramide in normal mice; details: normal C57BL/6 mice, IP
Procedure, shortened: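 Female or male C57BL/6 mice, 6–8 weeks old, on regular chow, given test compound or vehicle IP daily for 3 days. Injection volume was 1% of body weight. Two dose-response runs were done: 30, 10, 1 mg/kg and 1.0–0.03 mg/kg. Whole brain was homogenised in sucrose buffer, then chloroform/methanol extracted and subjected to alkaline methanolysis. Extract was normalised to 2 μmol phospholipid phosphate. GlcCer was quantified by HPTLC against standards.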

P-glycoprotein (MDR1) = assay: Permeability and efflux in MDR1-MDCK cell monolayer; assay type: in vitro ADME; details: dog, MDCK-MDR1
[5] = Stability to mouse liver microsomes; assay type: in vitro ADME; details: CD-1, mouse, pH 7.4
Procedure, shortened: as §1

[6] = assay type: in vivo, D409V/D409V mice of C57BL/6 background; details: both, C57BL/6 (Gba D409V/D409V), mouse, ip, 10 mg/kg
Procedure, shortened: as §2

[7] = mouse, IP, 10 mg/kg, single dose

| SMILES | half-life at 1 μM [1] | brain AUC [3, 7] | Papp A→B (P-glycoprotein (MDR1)) | Papp B→A (P-glycoprotein (MDR1)) | half-life at 1 μM [5] | reduction in brain GlcCer (brain GlcCer and GlcSph; IP 10 mg/kg qd for 14 days) | reduction in brain GlcSph (brain GlcCer and GlcSph; IP 10 mg/kg qd for 14 days) | concentration at 2 h ([6]; brain) | concentration at 2 h ([6]; spleen) | also measured |
| --- | --- | --- | --- | --- | --- | --- | --- | --- | --- | --- |
| CCCCCCCC(=O)N[C@H](CN1CCCC1)[C@H](O)c1ccc2c(c1)OCCO2 [eliglustat, eliglustat tartrate, reference compound] | 12.5 min | – | – | – | – | – | – | – | – | activity on brain glycosphingolipids in CBE mouse assay (brain GlcCer and GlcSph; IP 10 mg/kg qd for 14 days): inactive |
| O=C(CC1Cc2ccccc2C1)N[C@H](CN1CCCC1)[C@H](O)c1ccc2c(c1)OCCO2 [Compound 2] | – | 36 ng·h/g | – | – | – | – | – | – | – | efflux ratio (MDR1-MDCK cell monolayer; MDR1-MDCK cell monolayer): 298; Papp A-B (MDR1-MDCK cell monolayer; MDR1-MDCK cell permeability): 0.14 ×10⁻⁶ cm/s; Papp B-A (MDR1-MDCK cell monolayer; MDR1-MDCK cell permeability): 40.8 ×10⁻⁶ cm/s; reduction in brain GlcCer (brain GlcCer [2]): 17%; cumulative B/P ratio (brain AUC/plasma AUC) [3, 7]: 0.11; plasma AUC [3, 7]: 317 ng·h/mL |
| O=C(CC1Cc2ccccc2C1)N[C@H](CN1CCCC1)[C@H](O)c1ccc(OC(F)(F)F)cc1 [Compound 17, 2-(2,3-Dihydro-1H-inden-2-yl)-N-((1R,2R)-1-hydroxy-3-(pyrrolidin-1-yl)-1-(4-(trifluoromethoxy)phenyl)propan-2-yl)acetamide] | – | 1046 ng·h/g | 0.95 ×10⁻⁶ cm/s | 56.6 ×10⁻⁶ cm/s | 37 min | 19% | 39% | 134 ng/g | 4880 ng/g | reduction in brain GlcCer (brain GlcCer [4]; 1 mg/kg for 3 days): about 34%; reduction in brain GlcCer (printed as negative change) (brain GlcCer [4]; 30 mg/kg for 3 days): −41%; increase in overall brain exposure vs 2 ([3]; mouse, IP, 10 mg/kg, brain AUC relative to 2): ~30 fold; total brain exposure (AUC) as percentage of that of Genz-682452 ([3]; mouse, single 10 mg/kg IP dose): about 20%; effect on brain levels of galactosylceramide and galactosylsphingosine (brain GlcCer and GlcSph; selectivity vs galactosylceramide synthase, data not shown): lack of effect |
| CC(C)(NC(=O)O[C@@H]1CN2CCC1CC2)c1csc(-c2ccc(F)cc2)n1 [Compound 3, reference compound] | > 60 min | 6188 ng·h/g | 0.58 ×10⁻⁶ cm/s | 49 ×10⁻⁶ cm/s | > 60 min | 26% | 35% | 493 ng/g | 4570 ng/g | AUC ([3]; female, CD-1, mouse, plasma, ip, 10 mg/kg): 7160 ng·h/mL |
